In paper PMC5749269 (ACS biomaterials science & engineering, 2017):
Where no end group is shown, it is not given here.

Experiments:
[1] = test system: WEHI 274.1 murine monocytes; test: Chemotaxis assay; format: cell-based; conditions: 1000 μM, 4 h, transwell 8 μm pores, Pico Green, n = 5, mean ± SEM
[2] = Zeta potential analysis; format: physicochemical; conditions: 100 μM in water, n = 3
Procedure, shortened: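 Micelles made by methanol thin-film evaporation, overnight vacuum drying and 30 min hydration at 80 °C, then cooled to room temperature. Zeta potential measured on 100 μM micelles dissolved in water, n = 3.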

[3] = test system: WEHI 274.1 murine monocytes; test: In vitro cell viability; conditions: MTS assay, varying concentrations, 24 and 72 h, n = 6
[4] = test system: 22Rv1 prostate cancer cells; format: cell-based; conditions: 72 h
[5] = test system: CCR2 gene expression in 22Rv1 prostate cancer cells; test: CCR2 expression by qRT-PCR; format: cell-based; conditions: 22Rv1 cells, 5 μM (noncytotoxic), vs PBS, n = 3
Procedure, shortened: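 22Rv1 cells kept in RPMI-1640 with 10% FBS and 1% penicillin-streptomycin at 37 °C, 5% CO2, treated with test compound at 5 μM or PBS. cDNA made with an RT2 first-strand kit and amplified with RT2 SYBR Green qPCR master mix. Relative expression vs Actb or GAPDH housekeeping gene by the 2ΔΔCq method. n = 3, mean ± SEM.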

[6] = test system: PC3 prostate cancer cells; test: In vitro cytotoxicity; format: cell-based; conditions: 72 h

For “CYNSLVFRIRNSTQRKYRASISTK-OH [scrambled peptide]”, the “migrated monocytes (DNA quantification)” value [1] was 13.9 ± 2.8 ng DNA/mL, the zeta potential [2] was 7.2 ± 3.4 mV and the “cell viability of monocytes” value [3] was “no decrease in cell viability”. The IC50 [4] was 76.1 ± 15.8 µM, the “downregulation of CCR2 gene expression” value [5] was “unappreciable CCR2 changes” and the IC50 [6] was greater than 100 µM.
